M5 PAM: human M5 muscarinic receptor positive allosteric modulators, primary screen, CHO-K1 cells, Fluo-8 calcium fluorescence; activation, % at 3 µM; CHO-K1 hM5, ACh EC20 PAM; 0% = ACh EC20, 100% = ACh EC100; actives 0.3% (n = 360,000); AID 624038, 2012; Muscarinic acetylcholine receptor M5 (Homo sapiens), P08912;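 active = activation above the run cutoff, the mean activation of all test compounds plus 3 SD, cut at about 18% in these data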
Target sequence (P08912 whole entry, looked up): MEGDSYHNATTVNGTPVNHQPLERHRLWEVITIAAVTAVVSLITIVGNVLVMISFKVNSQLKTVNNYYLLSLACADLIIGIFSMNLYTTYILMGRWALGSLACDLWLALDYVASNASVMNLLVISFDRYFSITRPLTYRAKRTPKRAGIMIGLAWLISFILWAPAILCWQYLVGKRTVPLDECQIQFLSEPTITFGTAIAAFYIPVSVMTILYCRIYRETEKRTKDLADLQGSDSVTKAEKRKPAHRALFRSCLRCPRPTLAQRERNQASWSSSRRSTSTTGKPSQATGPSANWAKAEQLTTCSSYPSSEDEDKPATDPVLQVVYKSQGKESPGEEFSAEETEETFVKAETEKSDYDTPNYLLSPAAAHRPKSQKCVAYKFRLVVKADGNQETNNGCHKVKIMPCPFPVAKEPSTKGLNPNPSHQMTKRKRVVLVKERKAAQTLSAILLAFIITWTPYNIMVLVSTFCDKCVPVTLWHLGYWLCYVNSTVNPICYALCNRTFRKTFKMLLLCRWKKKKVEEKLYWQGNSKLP
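Measured by: Fluo-8 calcium fluorescence; material: human M5 receptor in CHO-K1 cells; schedule: Post-acetylcholine fluorescence recording 140 s; benchmarks: low control EC20 acetylcholine (0%), high control EC100 acetylcholine (100%); read-out: Max/basal fluorescence ratio as % of EC20–EC100 ACh window; compound: single dose, 3 µM nominal final test concentration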
M5 ag: human M5 muscarinic receptor agonists, primary screen, CHO-K1 cells, Fluo-8 calcium fluorescence | actives 0.19% (n = 360,000) | CHO-K1 hM5 cells; 0% DMSO wells, 100% maximal acetylcholine response | activation, % at 3 µM | AID 624037, 2012;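 active = activation above the run's mean over test compounds plus 3 SD, cut at about 23% in these data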;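 also: signal is peak over basal fluorescence ratio across the kinetic read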
CHRM5 antagonist: human M5 muscarinic receptor antagonists, primary screen, CHO cells, Fluo-8 calcium fluorescence; Muscarinic acetylcholine receptor M5 (Homo sapiens), P08912; CHO-hM5 cells, ACh EC80; inhibition, % at 3 µM; actives 0.59% (n = 360,000);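 active = inhibition above a per-plate cutoff, the mean of that plate's test compounds plus 3 SD, cut at about 27% in these data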
M4 ag: human M4 muscarinic receptor agonists, primary screen, CHO-K1 cells, Fluo-8 calcium fluorescence; actives 0.14% (n = 360,000); activation, % at 3 µM; AID 624127, 2012; CHO-K1 hM4/Gqi5; vehicle 0%, full acetylcholine response 100%; Muscarinic acetylcholine receptor M4 (Homo sapiens), P08173;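 active = activation above the run mean over all test wells plus 3 SD, cut at about 32% in these data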;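 also: peak over basal fluorescence ratio per well then scaled between controls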
M4 antag: human M4 muscarinic receptor antagonists, primary screen, CHO cells, Fluo-8 calcium fluorescence; Muscarinic acetylcholine receptor M4 (Homo sapiens), P08173; AID 624125, 2012; inhibition, % at 3 µM; CHO-hM4 cells, ACh EC80; actives 0.73% (n = 360,000);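 active = inhibition above its plate's cutoff, the mean inhibition of sample wells plus 3 SD, cut at about 27% in these data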
M4 PAM: human M4 muscarinic receptor positive allosteric modulators, primary screen, CHO-K1 cells, Fluo-8 calcium fluorescence; CHO-K1 hM4/Gqi5, ACh EC20; 0% = ACh EC20, 100% = maximal ACh; activation, % at 3 µM; actives 0.4% (n = 360,000); AID 624126, 2012;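 active = activation above its plate's cutoff, the mean activation of sample wells plus 3 SD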
Hits are given with their value; - = inactive. Shown are actives, neighbours in structure and some others; about 1.8% of the full set was active somewhere.

SMILES	M5 PAM	M5 ag	CHRM5 antagonist	M4 ag	M4 antag	M4 PAM
O=C(NCc1ccccc1)NCC12CC3CC(CC(C3)C1)C2	-	-	-	-	-	-
CCn1c(SCC(=O)N2CCCC2)nc2c(c1=O)SC(C)C2 (centres undefined)	-	-	-	-	84	-
CCCn1c(SCC(=O)Nc2cccc(S(=O)(=O)NC3=NCCCCC3)c2)nc2ccccc2c1=O	24	-	-	-	-	-
O=C(Nc1cccc(Cl)c1)Nc1cccc(Cl)c1	-	-	-	-	-	-
Cc1cc(C)c2c(N)c(C(=O)NCc3ccco3)sc2n1	-	-	-	-	-	50
O=C(c1ccc(Cl)cc1)N1CCN(c2ccc([N+](=O)[O-])c(NCc3cccnc3)c2)CC1	-	-	-	-	-	26
O=C1C2C3C=CC(CC3)C2C(=O)N1c1ccccc1 (centres undefined)	-	-	-	-	-	-
Cn1c(=O)c2[nH]c(CCCCCCCCc3nc4ccccc4[nH]3)nc2n(C)c1=O	-	-	-	-	30	-
COc1ccc(NS(=O)(=O)c2ccc(-c3coc(C)n3)cc2)cc1OC	-	-	51	-	47	-
COc1cc(N(Cc2ccccc2)Cc2ccccc2)c2ncn(C(C)C)c2c1	-	-	-	-	-	-
O=C(CNC(=O)C12CC3CC(CC(C3)C1)C2)Nc1ncccc1O	-	-	-	-	-	-
O=C(Nc1nnc([C@@H]2C[C@H](O)[C@@H](CO)O2)s1)c1cccc(OC(F)(F)F)c1	-	-	-	-	-	-
Cc1cc(=O)[nH]c(SCC(=O)N2CCN(C(c3ccccc3)c3ccccc3)CC2)n1	-	-	31.6	-	-	-
CCc1ccc(-c2csc(NC(=O)C3CC(=O)N(c4ccc5c(c4)OCCO5)C3)n2)cc1 (centres undefined)	-	-	-	-	-	30
Cc1ccc(S(=O)(=O)N2CCN(C(=O)COC(=O)CSc3ccccc3)CC2)c(C)c1	-	-	-	-	-	-
CC1CCCC(C)N1C(=O)CNCc1ccc2c(c1)OCO2 (centres undefined)	-	-	-	-	-	-
CN1CCN(C2=Cc3ccccc3Sc3cc(F)ccc32)CC1	-	-	28	-	-	-
COc1ccc(S(=O)(=O)N2CCCOC2CNC(=O)C(=O)NC2CCCC2)cc1 (centres undefined)	30	-	-	-	-	-
CCCCS/C(=C(/C#N)C(N)=O)c1cc2c([nH]1)CCCC2	-	-	-	-	34.3	-
CCc1nc2ccc(C(=O)NCc3ccc(OC)cc3)cn2c1N(C)Cc1ccc(OC)cc1	-	-	-	-	-	-
CC(=O)OC[C@]1(OC(C)=O)C[C@@]23CC[C@H]4[C@@](C)(CCC[C@@]4(C)C(=O)O)[C@@H]2CC[C@@H]1C3	-	-	-	-	-	-
FC(F)(F)c1cccc(NC(=S)Nc2ccc(Cl)c(Cl)c2)c1	-	-	-	-	-	-
Cc1ccc(-c2csc(NC(=O)c3ccc4c(=O)n5c(nc4c3)CCCCC5)n2)cc1	-	-	-	-	-	23.4
COc1ccccc1CNC(=O)Cn1nc(C)c([N+](=O)[O-])c1C	-	-	-	-	-	-
O=C1N=C(N2CCN(c3ccccc3)CC2)S/C1=C/c1cccs1	-	-	27	-	-	-
SMILES	M5 PAM	M5 ag	CHRM5 antagonist	M4 ag	M4 antag	M4 PAM
CCCCCCCCCCOC(=O)Cn1c(COc2cccc(C)c2)[n+](C)c2ccccc21	-	-	-	-	38	-
COc1ccc(NC(=O)CSc2n[nH]c(-c3ccncc3)n2)cc1Cl	-	-	-	-	-	-
CC1=CC(=O)C=C(C)C1=NOS(=O)(=O)c1ccccc1	-	23.5	41.4	-	32.5	-
CSc1ccccc1NC(=O)CSCc1nc2sc(C)c(C)c2c(=O)[nH]1	-	-	-	-	-	-
CCOCC(=O)NC1CCc2cc(OC)c(OC)c(OC)c2-c2ccc(SC)c(=O)cc21 (centres undefined)	-	-	-	-	-	-
Cc1cc(/C=N/n2cnnc2)c(C)n1-c1ccc(OCc2ccc(Cl)cc2)cc1	-	-	-	-	30	-
COc1cc2c(cc1OC)C(C(=O)NCCN(C)C)C(c1cccs1)N(C)C2=O (centres undefined)	-	-	-	-	-	-
Cc1ccc(S(=O)(=O)N2CCC(=O)N(CCOC(=O)Nc3cccc(Cl)c3)CC2)cc1	30	-	-	-	-	-
Cc1ccc(N2C(=O)[C@@H]3[C@H](C2=O)C2c4ccccc4C=NN2[C@@H]3C(=O)c2ccc(Cl)cc2)cc1 (some centres undefined)	-	-	27	-	-	-
CN(C)CCCN(C(=O)CCc1ccccc1)c1nc2ccc(F)cc2s1	-	-	-	-	-	-
Cc1ccc(-c2nnc(CSc3nnc(C)s3)o2)cc1	19	-	-	-	-	-
COc1cc(/C=C2\SC(=S)N(NS(=O)(=O)c3ccccc3)C2=O)ccc1O	-	-	-	-	-	-
COc1ccccc1N1CCN(CCCCCCOc2ccc(F)cc2)CC1	-	-	39	-	-	-
O=C1CCN(S(=O)(=O)c2ccc(Cl)cc2)CCN1	-	-	-	-	-	-
CC(C)N1CCC(N2CCN(Cc3cc(F)ccc3-n3cccn3)CC2CCO)CC1 (centres undefined)	21.6	-	-	-	-	-
CN1CCC(OC(=O)c2ccccc2)CC1	-	-	-	-	-	-
COC(=O)c1cc(S(=O)(=O)N2CCN(c3cccc(C)c3C)CC2)c[nH]1	-	-	-	-	-	-
COC(=O)[C@H](CC(C)C)NC(=O)NCCC1=CCCCC1	-	-	-	-	-	-

Bioassay records as filed in PubChem.
